The source of these data is ChEMBL document CHEMBL5712085, “Inhibition of SMYD2 Sensitized Cisplatin to Resistant Cells in NSCLC Through Activating p53 Pathway” (2019).

Structures are written as SMILES. The source made the active and inactive calls. No cut-off for these calls is given here.

Assay [1] concerns NCI-H460. Briefly: Antitumor activity against human CDDP-resistant NCI-H460 cells xenografted in Balb/c mouse assessed as slight decrease in tumor growth at 40 mg/kg/day i.p. It is filed as functional, organism-based. The following applies: Lung, route ip. Put shortly:
(§1)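 Male BALB/c mice aged 7–8 weeks received NCI-H460/CDDP cells (5 × 10^6 in 100 μl PBS) subcutaneously into the right flank. At a mean tumor volume of 100 mm3, mice were randomized (n = 6 per group) to saline, inhibitor 40 mg/kg once daily i.p., CDDP 4.0 mg/kg every 3 days i.p., or the combination. Tumor growth was followed for 2 weeks.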
(In general: A xenograft is tissue or cells of one species grown in another, often human tumour cells in immunodeficient mice.)

Assay [2] relates to NCI-H460. Briefly: Antitumor activity against human CDDP-resistant NCI-H460 cells xenografted in Balb/c mouse assessed as inhibition of tumor growth at 40 mg/kg/day i.p in presence of cisplatin. The format is functional, organism-based. The following applies: Lung, route ip. Put shortly:
as §1

For assay [3], the system named is Mus musculus. Briefly: Downregulation of p53K370me protein expression in Balb/c mouse tumor xenografted with CDDP-resistant NCI-H460 cells at 40 mg/kg/day ip by Western blot analysis. It is filed as functional, organism-based. Put shortly:
(§2)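 Excised tumors came from NCI-H460/CDDP flank xenografts in male BALB/c mice (saline, inhibitor 40 mg/kg daily i.p., CDDP 4.0 mg/kg every 3 days i.p., or the combination; 2 weeks). They were stored at −80°C. Protein extracts were run on 10–15% SDS-PAGE, transferred to PVDF, probed with primary and HRP secondary antibodies, detected by ECL and normalized to β-actin.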
(In general: A western blot detects proteins with antibodies after separation by electrophoresis.)

Assay [4] has as its system Mus musculus. Description: Downregulation of p53K370me protein expression in Balb/c mouse tumor xenografted with CDDP-resistant NCI-H460 cells at 40 mg/kg/day ip by Western blot analysis in presence of cisplatin. It is filed as functional, organism-based. The gist of the method:
as §2

In assay [5] the test system is NCI-H460. Briefly: Potentiation of CDDP-induced apoptosis in human NCI-H460 cells assessed as viable cells at 2 uM measured after 48 hrs by annexin-V/PI staining based flow cytometry. It is filed as functional. The following applies: NCI-H460, Lung, read-out: Activity. (In general: In flow cytometry, cells or beads pass a laser one at a time.)
Assay [6] relates to NCI-H460. Description: Induction of apoptosis in human CDDP-resistant NCI-H460 cells assessed as necrotic cells at 10 uM after 48 hrs by annexin-V/PI staining based flow cytometry (reference value: 0.03%). The format is functional, Lung.
The subject of assay [7] is NCI-H460. Briefly: Potentiation of Taxol-induced cytotoxicity in human NCI-H460 cells assessed as cell viability at 2 uM measured after 48 hrs by MTT assay. The following applies: Lung. It is filed as functional, cell-based.
For assay [8], the system named is NCI-H460. Description: Induction of apoptosis in human CDDP-resistant NCI-H460 cells assessed as late apoptotic cells at 10 uM after 48 hrs by annexin-V/PI staining based flow cytometry (reference value: 0.03%). The format is functional, Lung.
For assay [9], the system named is A549. Briefly: Potentiation of Taxol-induced cytotoxicity in human A549 cells assessed as cell viability at 2 uM measured after 48 hrs by MTT assay. The format is functional, cell-based. Particulars: Lung.
For assay [10], the system named is NCI-H460. Description: Potentiation of CDDP-induced apoptosis in human CDDP-resistant NCI-H460 cells assessed as necrotic cells at 2 uM measured after 48 hrs by annexin-V/PI staining based flow cytometry. It is filed as functional, Lung.
The subject of assay [11] is A549. Description: Potentiation of VCR-induced cytotoxicity in human A549 cells assessed as cell viability at 2 uM measured after 48 hrs by MTT assay. The format is functional, cell-based. The following applies: Lung.
For assay [12], the system named is NCI-H460. Description: Potentiation of CDDP-induced apoptosis in human CDDP-resistant NCI-H460 cells assessed as early apoptotic cells at 2 uM measured after 48 hrs by annexin-V/PI staining based flow cytometry. The format is functional, Lung.
The test system of assay [13] is NCI-H460. Description: Induction of apoptosis in human CDDP-resistant NCI-H460 cells assessed as viable cells at 10 uM after 48 hrs by annexin-V/PI staining based flow cytometry (reference value: 95.44%). It is filed as functional. Particulars: NCI-H460, Lung, read-out: Activity.
Assay [14] concerns NCI-H460. Briefly: Potentiation of CDDP-induced apoptosis in human NCI-H460 cells assessed as early apoptotic cells at 2 uM measured after 48 hrs by annexin-V/PI staining based flow cytometry. It is filed as functional, Lung.
Assay [15] relates to NCI-H460. Briefly: Induction of apoptosis in human NCI-H460 cells assessed as viable cells at 10 uM after 48 hrs by annexin-V/PI staining based flow cytometry (reference value: 98.42%). The format is functional. Particulars: NCI-H460, Lung, read-out: Activity.
Assay [16] concerns NCI-H460. Briefly: Potentiation of CDDP-induced apoptosis in human CDDP-resistant NCI-H460 cells assessed as late apoptotic cells at 2 uM measured after 48 hrs by annexin-V/PI staining based flow cytometry. It is filed as functional, Lung.
For assay [17], the system named is NCI-H460. Briefly: Potentiation of CDDP-induced apoptosis in human CDDP-resistant NCI-H460 cells assessed as viable cells at 2 uM measured after 48 hrs by annexin-V/PI staining based flow cytometry. It is filed as functional. Particulars: NCI-H460, Lung, read-out: Activity.
For assay [18], the system named is NCI-H460. Description: Induction of apoptosis in human CDDP-resistant NCI-H460 cells assessed as early apoptotic cells at 10 uM after 48 hrs by annexin-V/PI staining based flow cytometry (reference value: 0.03%). The format is functional, Lung.
Assay [19] relates to NCI-H460. Description: Potentiation of CDDP-induced apoptosis in human NCI-H460 cells assessed as late apoptotic cells at 2 uM measured after 48 hrs by annexin-V/PI staining based flow cytometry. It is filed as functional, Lung.
Assay [20] concerns NCI-H460. Briefly: Induction of apoptosis in human NCI-H460 cells assessed as necrotic cells at 10 uM after 48 hrs by annexin-V/PI staining based flow cytometry (reference value: 1.53%). It is filed as functional, Lung.
Assay [21] relates to NCI-H460. Description: Induction of apoptosis in human NCI-H460 cells assessed as late apoptotic cells at 10 uM after 48 hrs by annexin-V/PI staining based flow cytometry (reference value: 0.02%). The format is functional, Lung.
The subject of assay [22] is NCI-H460. Briefly: Potentiation of CDDP-induced apoptosis in human NCI-H460 cells assessed as necrotic cells at 2 uM measured after 48 hrs by annexin-V/PI staining based flow cytometry. It is filed as functional, Lung.
The test system of assay [23] is NCI-H460. Briefly: Induction of apoptosis in human NCI-H460 cells assessed as early apoptotic cells at 10 uM after 48 hrs by annexin-V/PI staining based flow cytometry (reference value: 0.02%). The format is functional, Lung.
For assay [24], the system named is NCI-H460. Description: Potentiation of VCR-induced cytotoxicity in human NCI-H460 cells assessed as cell viability at 2 uM measured after 48 hrs by MTT assay. The format is functional, cell-based. The following applies: Lung.
For assay [25], the system named is A549. Description: Cytotoxicity against human A549 cells assessed as inhibition of cell growth measured after 48 hrs by MTT assay. It is filed as functional, cell-based. The following applies: Lung. The gist of the method: (§3)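 Cells were grown in RPMI-1640 with 10% FBS, seeded at 1 × 10^5 cells/ml, left overnight and treated with a range of concentrations for 48 h. MTT (2.5 mg/ml in PBS) was added for 4 h at 37°C. Plates were centrifuged, the medium removed and the formazan dissolved in DMSO. OD was read at 570 nm.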

Assay [26] relates to NCI-H460. Description: Cytotoxicity against human NCI-H460 cells assessed as inhibition of cell growth measured after 48 hrs by MTT assay. It is filed as functional, cell-based. The following applies: Lung. The gist of the method:
as §3

For `O=C1COc2c(CCNCCN(C(=O)CCNCCc3ccc(Cl)c(Cl)c3)C3CCCCC3)ccc(O)c2N1`, the result in [1] and in assay [2] was Active. The inhibition entry in assay [3] and in assay [4] was “Active” throughout.
With `CCN(C(=O)CO)[C@H]1CN(/C(=N\C#N)Nc2cccc(OC(F)F)c2)N=C1c1ccc(Cl)c(Cl)c1`, the viability at 2 µM in assay [5] stood at 0.5%; in assay [17] it was 8.94%. The Activity stood at 4.72% in [6]; 7.55% in [8]; 19.75% in assay [10]; 5.21% in [12]; 14.7% in assay [14]; 66.1% in assay [16]. The Activity is reported as 1.53% in assay [18]; 84.74% in assay [19]; 2.08% in assay [20]; 0.26% in assay [21]; 0.04% in assay [22]; 0.03% in assay [23]. Moreover, the outcome in assay [7], in assay [9], in assay [11] and in [24] was inactive. Also, the results for the viability at 10 µM in [13] and in assay [15] were 85.2% and 97.6%, respectively.
As to `CCC1=C[C@@H]2CN(C1)Cc1c([nH]c3ccccc13)[C@@](C(=O)OC)(c1cc3c(cc1OC)N(C)[C@H]1[C@@](O)(C(=O)OC)[C@H](OC(C)=O)[C@]4(CC)C=CCN5CC[C@]31[C@@H]54)C2`, the Activity entry in assay [25] and in assay [26] was “Dose-Dependent Effect” each time.
Consider `CC(=O)O[C@H]1C(=O)[C@@]2(C)[C@H]([C@H](OC(=O)c3ccccc3)[C@]3(O)C[C@H](OC(=O)[C@H](O)[C@@H](NC(=O)c4ccccc4)c4ccccc4)C(C)=C1C3(C)C)[C@]1(OC(C)=O)CO[C@@H]1C[C@@H]2O`, for which the Activity result in assay [25] and in [26] was “Dose-Dependent Effect” in each case.
With `CC[C@]1(O)C[C@H]2CN(CCc3c([nH]c4ccccc34)[C@@](C(=O)OC)(c3cc4c(cc3OC)N(C=O)[C@H]3[C@@](O)(C(=O)OC)[C@H](OC(C)=O)[C@]5(CC)C=CCN6CC[C@]43[C@@H]65)C2)C1`, the Activity entry in assay [25] and in assay [26] was “Dose-Dependent Effect” each time.
